# Experimental data from ChEMBL document CHEMBL1156706, “Structure-activity relationships of novel heteroaryl-acrylonitriles as cytotoxic and antibacterial agents” (Eur J Med Chem, 2008).
# Active and inactive are the calls of the source. The rule behind the calls is not given here.
# Legend:
# RT-4 = assay: Cytotoxicity against human RT4 cells after 96 hrs by microtiter assay; assay type: functional, cell-based; conditions: RT-4, 96 h
# Outline: (§1)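 DSMZ cell lines in RPMI 1640 with 10% FCS. DMF stocks diluted 1000-fold into medium. Continuous exposure 96 h at 37 °C, 5% CO2. Adherent cells stained with crystal violet. IC50 (50% growth inhibition vs untreated control) obtained by least-squares fitting of dose–response curves, averaging 2–5 independent determinations.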
# RT-112 = assay: Cytotoxicity against human RT112 cells after 96 hrs by microtiter assay; assay type: functional, cell-based; conditions: RT-112, 96 h; outline: as §1
# 5637 = assay: Cytotoxicity against human 5637 cells after 96 hrs by microtiter assay; assay type: functional, cell-based; conditions: Homo sapiens, 5637, 96 h; outline: as §1
# [1] = Cytotoxicity against human KYSE70 cells after 96 hrs by microtiter assay; assay type: functional, cell-based; conditions: KYSE-70, 96 h; outline: as §1
# KYSE-510 = assay: Cytotoxicity against human KYSE510 cells after 96 hrs by microtiter assay; assay type: functional, cell-based; conditions: KYSE-510, 96 h; outline: as §1
# [2] = Cytotoxicity against human KYSE520 cells after 96 hrs by microtiter assay; assay type: functional, cell-based; conditions: KYSE-520, 96 h; outline: as §1
# YAPC = assay: Cytotoxicity against human YAPC cells after 96 hrs by microtiter assay; assay type: functional, cell-based; outline: as §1
# DAN-G = assay: Cytotoxicity against human DAN-G cells after 96 hrs by microtiter assay; assay type: functional, cell-based; outline: as §1
# SISO = assay: Cytotoxicity against human SISO cells after 96 hrs by microtiter assay; assay type: functional, cell-based; outline: as §1
# [3] = Cytotoxicity against human LCLC-103H cells after 96 hrs by microtiter assay; assay type: functional, cell-based; outline: as §1
# MCF7 = assay: Cytotoxicity against human MCF7 cells after 96 hrs by microtiter assay; assay type: functional, cell-based; conditions: MCF7, 96 h; outline: as §1
# A-427 = assay: Cytotoxicity against human A427 cells after 96 hrs by microtiter assay; assay type: functional, cell-based; conditions: A-427, 96 h; outline: as §1
# HL-60 [4] = assay: Cell cycle arrest in human HL60 cells assessed as accumulation at G0/G1 phase at 0.15 uM after 72 hrs by FACS relative to untreated control; assay type: functional, cell-based
# Outline: (§2)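 Unsynchronized HL-60 cells treated 24 or 72 h across 0.03–1 µM. Cells fixed in 70% ice-cold ethanol and DNA stained with propidium iodide. Fractions in G0/G1, S and G2/M quantified by flow cytometry and compared with untreated control.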
# HL-60 [5] = assay: Cell cycle arrest in human HL60 cells assessed as accumulation at G2/M phase at 0.15 uM after 72 hrs by FACS relative to untreated control; assay type: functional, cell-based; outline: as §2
# HL-60 [6] = assay: Cell cycle arrest in human HL60 cells assessed as accumulation at G0/G1 phase at 0.3 uM after 72 hrs by FACS relative to untreated control; assay type: functional, cell-based; outline: as §2
# HL-60 [7] = assay: Cell cycle arrest in human HL60 cells assessed as accumulation at G2/M phase at 0.3 uM after 72 hrs by FACS relative to untreated control; assay type: functional, cell-based; outline: as §2
# Enterococcus hirae = assay: Antibacterial activity against Enterococcus hirae NCTC 10541 after 24 hrs; assay type: functional, organism-based; conditions: NCTC 10541, 24 h
# Outline: (§3)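 Overnight culture diluted in Mueller–Hinton broth to 10^5 CFU/ml. Compounds dissolved in DMSO and diluted twofold in broth over 0.24–62.5 […]. Tubes inoculated and incubated 24 h at 37 °C. MIC taken as the lowest concentration with no visible growth. Clear tubes were subcultured onto Mueller–Hinton agar, and MBC was taken as the minimal concentration killing the organisms after 24 h.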
# Staphylococcus aureus = assay: Antibacterial activity against Staphylococcus aureus NCTC 4163 after 24 hrs; assay type: functional, organism-based; conditions: NCTC 4163, 24 h; outline: as §3
# [8] = tested on: Staphylococcus epidermidis; assay: Antibacterial activity against Staphylococcus epidermis NCTC 14990 after 24 hrs; assay type: functional, organism-based; conditions: NCTC 14990, 24 h; outline: as §3
# HL-60 [9] = assay: Cell cycle arrest in human HL60 cells assessed as accumulation at G0/G1 and G2/M phases at 0.3 uM after 72 hrs by FACS relative to untreated control
# HL-60 [10] = assay: Cell cycle arrest in human HL60 cells assessed as accumulation at G0/G1 and G2/M phases at 0.15 uM after 72 hrs by FACS relative to untreated control
# [11] = Aqueous solubility in phosphate buffered saline at pH 7.4 after 24 hrs; assay type: physicochemical
# Outline: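 Solid added in excess to Dulbecco's PBS, pH 7.4, and stirred in the dark 24 h at room temperature. Suspension filtered through a 0.22 filter. Filtrate absorbance read at each compound's λmax, and dissolved concentration calculated from the extinction coefficient at that wavelength.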
MIC (Enterococcus hirae) [µM],MIC (Staphylococcus aureus) [µM],MIC [8] [µM],solubility at 24 h [11] [µM],SMILES,IC50 (RT-4) [µM],IC50 (RT-112) [µM],IC50 5637 [µM],IC50 [1] [µM],IC50 (KYSE-510) [µM],IC50 [2] [µM],IC50 (YAPC) [µM],IC50 (DAN-G) [µM],IC50 (SISO) [µM],IC50 [3] [µM],IC50 (MCF7) [µM],IC50 (A-427) [µM],other results
> 210,6.4,3.2,,N#C/C(=C\c1ccc([N+](=O)[O-])s1)c1nc2ccccc2[nH]1,0.53,0.44,0.19,0.19,0.4,0.13,0.21,0.6,0.48,0.21,0.26,0.15,Activity (HL-60 [4]): Active; Activity (HL-60 [5]): Active; Activity (HL-60 [6]): Active; Activity (HL-60 [7]): Active; Activity (HL-60 [9]): Active; Activity (HL-60 [10]): Active
> 222,111,111,< 0.1,N#C/C(=C\c1ccc([N+](=O)[O-])o1)c1nc2ccccc2o1,3.98,1.41,1.65,2.91,7,1.68,2.86,3,2.86,1.33,2.87,1.13,
> 200,12,12,< 0.1,N#C/C(=C\c1ccc([N+](=O)[O-])s1)c1nc2ccccc2s1,0.92,0.75,0.62,0.51,0.93,0.46,0.42,0.72,0.64,0.88,0.83,0.38,
> 210,210,210,< 0.1,N#C/C(=C\c1ccc([N+](=O)[O-])s1)c1nc2ccccc2o1,6.57,3.88,3.91,5.3,22.6,2.76,1.7,12.6,14.1,12.1,5.69,2.33,
